What was measured:
Details in all cases: in vivo
[1] = test system: Blood; experiment: Biodistribution in blood of B16F0 tumor bearing C57BL/6J mouse at 0.37-0.74 MBq, iv after 24 hrs; assay type: ADME, organism-based
Summary of the method: (§1)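 Female C57BL/6J mice (15-18 g) were given B16F0 cells subcutaneously in the left flank (0.1 mL of 3 × 10⁶ viable cells/mL in Ca²⁺/Mg²⁺-free PBS) at 6-7 weeks and used after ten days. [¹²³I]benzamide (0.37-0.74 MBq, 100 µL, saline) was injected via the tail vein. Groups of n = 5 were killed by CO₂ and cervical dislocation. Organs were weighed and γ-counted, and the carcass was counted too.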

[2] = Biodistribution in melanoma of B16F0 tumor bearing C57BL/6J mouse at 0.37-0.74 MBq, iv after 1 hr; assay type: ADME, organism-based, B16-F0; summary of the method: as §1
[3] = Biodistribution in melanoma of B16F0 tumor bearing C57BL/6J mouse at 0.37-0.74 MBq, iv after 6 hrs; assay type: ADME, organism-based, B16-F0
Summary of the method: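 Female C57BL/6J mice (15-18 g) carrying s.c. B16F0 flank tumors (0.1 mL of 3 × 10⁶ viable cells per mL in Ca²⁺/Mg²⁺-free PBS, inoculated at 6-7 weeks, used 10 days later). [¹²³I]tracer 0.37-0.74 MBq in saline, 100 µL, tail-vein i.v. Groups of n = 5 killed at 1-72 h. Organs weighed and γ-counted, carcass activity also counted, values as %ID/g.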

[4] = Biodistribution in melanoma of B16F0 tumor bearing C57BL/6J mouse at 0.37-0.74 MBq, iv after 48 hrs; assay type: ADME, organism-based, B16-F0; summary of the method: as §1
[5] = test system: Liver; experiment: Biodistribution in liver of B16F0 tumor bearing C57BL/6J mouse at 0.37-0.74 MBq, iv after 6 hrs; assay type: ADME, organism-based; summary of the method: as §1
[6] = test system: Liver; experiment: Biodistribution in liver of B16F0 tumor bearing C57BL/6J mouse at 0.37-0.74 MBq, iv after 24 hrs; assay type: ADME, organism-based; summary of the method: as §1
[7] = test system: Liver; experiment: Biodistribution in liver of B16F0 tumor bearing C57BL/6J mouse at 0.37-0.74 MBq, iv after 48 hrs; assay type: ADME, organism-based; summary of the method: as §1
[8] = test system: Liver; experiment: Biodistribution in liver of B16F0 tumor bearing C57BL/6J mouse at 0.37-0.74 MBq, iv after 72 hrs; assay type: ADME, organism-based; summary of the method: as §1
[9] = test system: Kidney; experiment: Biodistribution in kidney of B16F0 tumor bearing C57BL/6J mouse at 0.37-0.74 MBq, iv after 1 hr; assay type: ADME, organism-based; summary of the method: as §1
[10] = test system: Kidney; experiment: Biodistribution in kidney of B16F0 tumor bearing C57BL/6J mouse at 0.37-0.74 MBq, iv after 48 hrs; assay type: ADME, organism-based; summary of the method: as §1
[11] = test system: Lung; experiment: Biodistribution in lung of B16F0 tumor bearing C57BL/6J mouse at 0.37-0.74 MBq, iv after 6 hrs; assay type: ADME, organism-based; summary of the method: as §1
[12] = test system: Lung; experiment: Biodistribution in lung of B16F0 tumor bearing C57BL/6J mouse at 0.37-0.74 MBq, iv after 24 hrs; assay type: ADME, organism-based; summary of the method: as §1
[13] = test system: Lung; experiment: Biodistribution in lung of B16F0 tumor bearing C57BL/6J mouse at 0.37-0.74 MBq, iv after 48 hrs; assay type: ADME, organism-based; summary of the method: as §1
[14] = test system: Heart; experiment: Biodistribution in heart of B16F0 tumor bearing C57BL/6J mouse at 0.37-0.74 MBq, iv after 72 hrs; assay type: ADME, organism-based; summary of the method: as §1
[15] = test system: Brain; experiment: Biodistribution in brain of B16F0 tumor bearing C57BL/6J mouse at 0.37-0.74 MBq, iv after 1 hr; assay type: ADME, organism-based; summary of the method: as §1
[16] = test system: Brain; experiment: Biodistribution in brain of B16F0 tumor bearing C57BL/6J mouse at 0.37-0.74 MBq, iv after 6 hrs; assay type: ADME, organism-based; summary of the method: as §1
[17] = test system: Brain; experiment: Biodistribution in brain of B16F0 tumor bearing C57BL/6J mouse at 0.37-0.74 MBq, iv after 24 hrs; assay type: ADME, organism-based; summary of the method: as §1
[18] = test system: Brain; experiment: Biodistribution in brain of B16F0 tumor bearing C57BL/6J mouse at 0.37-0.74 MBq, iv after 48 hrs; assay type: ADME, organism-based; summary of the method: as §1
[19] = test system: Blood; experiment: Biodistribution in blood of B16F0 tumor bearing C57BL/6J mouse at 0.37-0.74 MBq, iv after 6 hrs; assay type: ADME, organism-based; summary of the method: as §1
[20] = test system: Blood; experiment: Biodistribution in blood of B16F0 tumor bearing C57BL/6J mouse at 0.37-0.74 MBq, iv after 48 hrs; assay type: ADME, organism-based; summary of the method: as §1
[21] = Biodistribution in tumor of B16F0 tumor bearing C57BL/6J mouse at 0.37-0.74 MBq, iv after 1 hr in presence of haloperidol; assay type: ADME, organism-based, B16-F0
Summary of the method: (§2)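 B16F0 tumor-bearing C57BL/6J mice, groups of n = 5, given haloperidol 1 mg/kg i.v. 5 min before the i.v. [¹²³I]tracer (0.37-0.74 MBq). Killed at 1 or 24 h. Tissues γ-counted as for biodistribution and compared with untreated controls by one-way ANOVA, significance p < 0.01.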

[22] = Biodistribution in tumor of B16F0 tumor bearing C57BL/6J mouse at 0.37-0.74 MBq, iv after 24 hrs in presence of haloperidol; assay type: ADME, organism-based, B16-F0; summary of the method: as §2
[23] = Biodistribution in eye of B16F0 tumor bearing C57BL/6J mouse at 0.37-0.74 MBq, iv after 1 hr in presence of haloperidol; assay type: ADME, organism-based
Summary of the method: (§3)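 Haloperidol blocking in B16F0-bearing C57BL/6J mice: 1 mg/kg haloperidol was given iv 5 min before the iv [¹²³I]benzamide (0.37-0.74 MBq). Groups of n = 5 were killed at 1 or 24 h. Tissues were weighed and γ-counted as in the biodistribution study and compared with untreated controls by one-way ANOVA, with p < 0.01 taken as significant.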

[24] = Biodistribution in eye of B16F0 tumor bearing C57BL/6J mouse at 0.37-0.74 MBq, iv after 24 hrs in presence of haloperidol; assay type: ADME, organism-based; summary of the method: as §3
[25] = test system: Kidney; experiment: Biodistribution in kidney of B16F0 tumor bearing C57BL/6J mouse at 0.37-0.74 MBq, iv after 1 hr in presence of haloperidol; assay type: ADME, organism-based; summary of the method: as §3
[26] = test system: Lung; experiment: Biodistribution in lung of B16F0 tumor bearing C57BL/6J mouse at 0.37-0.74 MBq, iv after 1 hr in presence of haloperidol; assay type: ADME, organism-based; summary of the method: as §3
[27] = test system: Lung; experiment: Biodistribution in lung of B16F0 tumor bearing C57BL/6J mouse at 0.37-0.74 MBq, iv after 24 hrs in presence of haloperidol; assay type: ADME, organism-based; summary of the method: as §3
[28] = test system: Blood; experiment: Biodistribution in blood of B16F0 tumor bearing C57BL/6J mouse at 0.37-0.74 MBq, iv after 1 hr in presence of haloperidol; assay type: ADME, organism-based
[29] = test system: Blood; experiment: Biodistribution in blood of B16F0 tumor bearing C57BL/6J mouse at 0.37-0.74 MBq, iv after 24 hrs in presence of haloperidol; assay type: ADME, organism-based
[30] = test system: Brain; experiment: Biodistribution in brain of B16F0 tumor bearing C57BL/6J mouse at 0.37-0.74 MBq, iv after 1 hr in presence of haloperidol; assay type: ADME, organism-based
[31] = test system: Liver; experiment: Biodistribution in liver of B16F0 tumor bearing C57BL/6J mouse at 0.37-0.74 MBq, iv after 3 hrs; assay type: ADME, organism-based; summary of the method: as §1
[32] = test system: Lung; experiment: Biodistribution in lung of B16F0 tumor bearing C57BL/6J mouse at 0.37-0.74 MBq, iv after 3 hrs; assay type: ADME, organism-based; summary of the method: as §1
[33] = test system: Blood; experiment: Biodistribution in blood of B16F0 tumor bearing C57BL/6J mouse at 0.37-0.74 MBq, iv after 3 hrs; assay type: ADME, organism-based; summary of the method: as §1

Drug uptake [1]: 0.11 % ID/g
Drug uptake [2]: 5.6 % ID/g
Drug uptake [3]: 8.4 % ID/g
Drug uptake [4]: 4.6 % ID/g
Drug uptake [5]: 1.8 % ID/g
Drug uptake [6]: 0.47 % ID/g
Drug uptake [7]: 0.38 % ID/g
Drug uptake [8]: 0.25 % ID/g
Drug uptake [9]: 21.6 % ID/g
Drug uptake [10]: 0.07 % ID/g
Drug uptake [11]: 0.56 % ID/g
Drug uptake [12]: 0.1 % ID/g
Drug uptake [13]: 0.08 % ID/g
Drug uptake [14]: 0.06 % ID/g
Drug uptake [15]: 0.07 % ID/g
Drug uptake [16]: 0.03 % ID/g
Drug uptake [17]: 0.01 % ID/g
Drug uptake [18]: 0.01 % ID/g
Drug uptake [19]: 0.71 % ID/g
Drug uptake [20]: 0.04 % ID/g
Drug uptake [21]: 6.1 % ID/g
Drug uptake [22]: 4.5 % ID/g
Drug uptake [23]: 16.9 % ID/g
Drug uptake [24]: 18.7 % ID/g
Drug uptake [25]: 17.3 % ID/g
Drug uptake [26]: 1.54 % ID/g
Drug uptake [27]: 0.02 % ID/g
Drug uptake [28]: 1.15 % ID/g
Drug uptake [29]: 0.02 % ID/g
Drug uptake [30]: 0.06 % ID/g
Drug uptake [31]: 5 % ID/g
Drug uptake [32]: 0.95 % ID/g
Drug uptake [33]: 0.95 % ID/g
Structure (SMILES): CCCCN(C)CCCCNC(=O)c1cc([123I])c(NC(C)=O)cc1OC
